Results reported in ChEMBL document CHEMBL4411330, “Effects of Systematic Shortening of Noncovalent C8 Side Chain on the Cytotoxicity and NF-κB Inhibitory Capacity of Pyrrolobenzodiazepines (PBDs)” (J Med Chem, 2019).
Activity calls are given as the source filed them. The calls are words filed in the database; no cut-off is given here.

Experiments:
[1] = Cytotoxicity against human primary CLL cells assessed as cell death after 48 hrs by annexin V/propidium iodide-staining based flow cytometry; assay type: functional; conditions: read-out: LC50 (the source's name)
In short: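 Primary patient CLL cells were isolated by Histopaque density gradient, phenotyped by flow cytometry and used within 24 h. Culture was RPMI with 10% FBS, 1% glutamate and 1% pen/strep, plus IL-4 5 ng/ml added with compound, at 37 °C, 5% CO2. Cells at 1,000,000 cells/ml were treated from 1 nM upward for 48 h, in triplicate. Annexin V-FITC/PI was read by flow cytometry, and LC50 came from sigmoidal dose-response fits.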

JJN-3 = experiment: Cytotoxicity against human JJN-3 cells assessed as cell death after 48 hrs by annexin V/propidium iodide-staining based flow cytometry; assay type: functional; conditions: JJN-3, 48 h, read-out: LC50 (the source's name)
In short: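 JJN-3 cells were grown in DMEM with 20% FBS, 1% pen/strep and 1% pyruvate at 37 °C, 5% CO2. They were seeded at 1,000,000 cells/ml and exposed to compound from 1 nM upward for 48 h, in triplicate. Cell death was measured by Annexin V-FITC/propidium iodide flow cytometry, and LC50 was derived from sigmoidal dose-response curves.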

[2] = target: T1, Nuclear factor NF-kappa-B p105 subunit (Homo sapiens) (UniProt P19838); experiment: Inhibition of NF-kappaB in human JJN-3 cells assessed as reduction in p50 DNA binding activity up to 30 nM after 4 hrs by ELISA; assay type: cell-based
T1 sequence (whole entry): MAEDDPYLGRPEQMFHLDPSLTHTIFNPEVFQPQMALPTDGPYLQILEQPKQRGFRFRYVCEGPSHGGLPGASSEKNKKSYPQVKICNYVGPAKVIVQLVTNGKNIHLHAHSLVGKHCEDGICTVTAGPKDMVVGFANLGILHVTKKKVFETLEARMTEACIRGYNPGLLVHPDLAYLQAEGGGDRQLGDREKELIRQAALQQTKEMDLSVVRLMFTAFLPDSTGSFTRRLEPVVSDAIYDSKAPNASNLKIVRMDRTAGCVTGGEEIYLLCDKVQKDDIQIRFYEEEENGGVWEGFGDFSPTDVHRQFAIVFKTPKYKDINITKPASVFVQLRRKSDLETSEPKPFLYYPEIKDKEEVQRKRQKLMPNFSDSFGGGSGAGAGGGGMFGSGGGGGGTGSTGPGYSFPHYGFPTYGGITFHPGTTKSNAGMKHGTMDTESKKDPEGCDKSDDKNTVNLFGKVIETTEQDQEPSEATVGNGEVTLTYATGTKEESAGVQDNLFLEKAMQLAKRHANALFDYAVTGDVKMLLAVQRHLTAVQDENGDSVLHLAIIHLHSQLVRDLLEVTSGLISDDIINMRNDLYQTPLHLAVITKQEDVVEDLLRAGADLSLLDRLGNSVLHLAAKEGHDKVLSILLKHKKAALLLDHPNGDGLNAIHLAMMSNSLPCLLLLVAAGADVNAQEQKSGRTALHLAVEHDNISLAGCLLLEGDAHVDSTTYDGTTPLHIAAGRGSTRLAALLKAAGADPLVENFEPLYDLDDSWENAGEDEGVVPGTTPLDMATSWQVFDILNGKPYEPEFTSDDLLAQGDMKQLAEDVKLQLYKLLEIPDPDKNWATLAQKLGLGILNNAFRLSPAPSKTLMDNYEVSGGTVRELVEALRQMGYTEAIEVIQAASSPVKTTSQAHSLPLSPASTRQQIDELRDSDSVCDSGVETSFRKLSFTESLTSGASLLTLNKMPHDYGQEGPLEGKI

[3] = Cytotoxicity against human T cells assessed as cell death after 48 hrs by annexin V/propidium iodide-staining based flow cytometry; conditions: read-out: LC50
In short: (§1)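 Normal peripheral blood B or T cells from three donors were isolated by Histopaque density gradient and phenotyped for CD19/CD3/CD38/CD49d. They were used within 24 h in RPMI with 10% FBS, 1% glutamate and 1% pen/strep at 37 °C, 5% CO2. Cells at 1,000,000 cells/ml were exposed from 1 nM upward for 48 h, in triplicate. FITC-Annexin V/PI staining was read by flow cytometry, and LC50 was taken from the dose-response curves.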

[4] = Therapeutic index, ratio of LC50 for human B cells to LC50 for human primary CLL cells; assay type: toxicity; conditions: B cells versus primary CLL cells, read-out: TI
[5] = target: T2, Transcription factor RelB (Homo sapiens) (UniProt Q01201); experiment: Inhibition of NF-kappaB in human JJN-3 cells assessed as reduction in RelB DNA binding activity up to 30 nM after 4 hrs by ELISA; assay type: cell-based
T2 sequence (whole entry): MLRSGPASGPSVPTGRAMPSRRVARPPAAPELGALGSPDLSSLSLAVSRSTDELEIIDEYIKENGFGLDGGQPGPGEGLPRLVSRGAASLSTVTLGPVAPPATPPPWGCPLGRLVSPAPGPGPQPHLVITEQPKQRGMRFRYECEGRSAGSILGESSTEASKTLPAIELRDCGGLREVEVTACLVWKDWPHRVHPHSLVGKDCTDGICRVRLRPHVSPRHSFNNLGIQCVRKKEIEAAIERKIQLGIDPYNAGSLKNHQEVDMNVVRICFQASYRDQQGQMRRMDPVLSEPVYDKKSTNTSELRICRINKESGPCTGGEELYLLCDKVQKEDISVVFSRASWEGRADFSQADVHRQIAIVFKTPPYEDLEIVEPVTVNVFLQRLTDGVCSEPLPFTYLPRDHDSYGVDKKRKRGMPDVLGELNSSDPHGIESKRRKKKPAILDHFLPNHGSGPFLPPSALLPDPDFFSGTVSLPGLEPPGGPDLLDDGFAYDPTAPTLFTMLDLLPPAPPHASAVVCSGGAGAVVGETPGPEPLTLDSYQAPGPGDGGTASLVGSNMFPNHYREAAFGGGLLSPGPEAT

[6] = Cytotoxicity against human B cells assessed as cell death after 48 hrs by annexin V/propidium iodide-staining based flow cytometry; conditions: read-out: LC50; in short: as §1
[7] = target: T3, Nuclear factor NF-kappa-B p100 subunit (Homo sapiens) (UniProt Q00653); experiment: Inhibition of NF-kappaB in human JJN-3 cells assessed as reduction in p52 DNA binding activity up to 30 nM after 4 hrs by ELISA; assay type: cell-based
T3 sequence (whole entry): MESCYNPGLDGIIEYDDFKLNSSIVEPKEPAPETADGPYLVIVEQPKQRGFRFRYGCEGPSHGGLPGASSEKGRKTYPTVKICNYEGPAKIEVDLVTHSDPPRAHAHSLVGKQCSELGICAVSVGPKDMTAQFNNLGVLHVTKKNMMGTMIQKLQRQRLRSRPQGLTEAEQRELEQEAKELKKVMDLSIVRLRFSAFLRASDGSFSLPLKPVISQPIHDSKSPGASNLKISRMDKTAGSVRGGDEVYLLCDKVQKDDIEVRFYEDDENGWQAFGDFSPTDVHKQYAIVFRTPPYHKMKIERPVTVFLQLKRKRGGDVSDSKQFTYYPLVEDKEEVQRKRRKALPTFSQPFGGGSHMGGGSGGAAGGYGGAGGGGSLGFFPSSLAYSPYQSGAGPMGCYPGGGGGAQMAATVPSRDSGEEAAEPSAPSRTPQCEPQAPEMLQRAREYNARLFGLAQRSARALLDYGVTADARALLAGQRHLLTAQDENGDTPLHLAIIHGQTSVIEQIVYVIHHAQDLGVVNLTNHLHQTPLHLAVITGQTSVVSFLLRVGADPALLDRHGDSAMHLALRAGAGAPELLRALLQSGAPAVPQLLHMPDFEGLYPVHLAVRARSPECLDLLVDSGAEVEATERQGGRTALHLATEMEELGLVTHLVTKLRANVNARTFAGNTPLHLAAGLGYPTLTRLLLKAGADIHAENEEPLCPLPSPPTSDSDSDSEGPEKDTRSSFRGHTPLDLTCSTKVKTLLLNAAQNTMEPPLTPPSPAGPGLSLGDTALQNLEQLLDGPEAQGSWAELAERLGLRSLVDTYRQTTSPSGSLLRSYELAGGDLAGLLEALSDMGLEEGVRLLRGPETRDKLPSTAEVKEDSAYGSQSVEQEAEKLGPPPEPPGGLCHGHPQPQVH

[8] = Therapeutic index, ratio of LC50 for human T cells to LC50 for human primary CLL cells; assay type: toxicity; conditions: T cells versus primary CLL cells, read-out: TI
[9] = target: Transcription factor p65 (Homo sapiens) (UniProt Q04206); experiment: Inhibition of NF-kappaB in human JJN-3 cells assessed as reduction in p65 DNA binding activity up to 30 nM after 4 hrs by ELISA; assay type: cell-based
Chain of Transcription factor p65 (Homo sapiens) (Q04206 whole entry): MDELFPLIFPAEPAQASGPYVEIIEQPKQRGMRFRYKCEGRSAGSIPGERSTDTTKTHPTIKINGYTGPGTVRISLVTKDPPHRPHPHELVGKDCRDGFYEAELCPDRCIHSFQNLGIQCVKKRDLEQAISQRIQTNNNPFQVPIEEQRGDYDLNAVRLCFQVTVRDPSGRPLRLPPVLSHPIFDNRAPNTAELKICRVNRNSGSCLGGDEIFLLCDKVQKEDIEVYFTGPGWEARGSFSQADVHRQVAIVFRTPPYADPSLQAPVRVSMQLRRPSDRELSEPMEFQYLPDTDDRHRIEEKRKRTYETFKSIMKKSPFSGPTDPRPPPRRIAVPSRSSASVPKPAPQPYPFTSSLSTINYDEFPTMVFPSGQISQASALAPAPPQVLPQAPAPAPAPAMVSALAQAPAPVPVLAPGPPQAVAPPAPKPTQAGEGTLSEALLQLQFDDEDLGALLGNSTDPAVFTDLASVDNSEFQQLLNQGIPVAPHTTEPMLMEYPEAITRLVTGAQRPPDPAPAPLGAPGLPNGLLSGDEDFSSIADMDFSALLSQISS

SMILES: COc1cc2c(cc1OCCCC(=O)Nc1ccc(C)cc1)N=C[C@@H]1CCCN1C2=O
- CC50 [1]: 12.3 nM
- CC50 (JJN-3): 17.5 nM

SMILES: COc1cc2c(cc1OCCCC(=O)Nc1ccc3c(c1)CCC3)N=C[C@@H]1CCCN1C2=O
- CC50 [1]: 7.7 nM
- CC50 (JJN-3): 30 nM

SMILES: COc1cc2c(cc1OCCCC(=O)Nc1cccnc1)N=C[C@@H]1CCCN1C2=O
- CC50 [1]: 4200 nM
- CC50 (JJN-3): 1600 nM

SMILES: COc1cc2c(cc1OCCCC(=O)Nc1ccc(C)c(C)c1)N=C[C@@H]1CCCN1C2=O
- CC50 [1]: 8.6 nM
- CC50 (JJN-3): 23.7 nM

SMILES: CCOc1ccc(NC(=O)CCCOc2cc3c(cc2OC)C(=O)N2CCC[C@H]2C=N3)cc1
- CC50 [1]: 5.8 nM
- inhibition [2]: Active
- CC50 at 48 h [3]: 3000 nM
- selectivity ratio [4]: 129
- inhibition [5]: inactive
- CC50 at 48 h [6]: 750 nM
- inhibition [7]: inactive
- CC50 (JJN-3): 15.6 nM
- selectivity ratio [8]: 517
- inhibition [9]: inactive

SMILES: COc1cc2c(cc1OCCCC(=O)Nc1ccc(O)cc1)N=C[C@@H]1CCCN1C2=O
- CC50 [1]: 5500 nM
- inhibition [2]: Active
- inhibition [5]: inactive
- CC50 (JJN-3): 2200 nM
- inhibition [9]: inactive

SMILES: COC(=O)c1cc2cc(NC(=O)CCCOc3cc4c(cc3OC)C(=O)N3CCC[C@H]3C=N4)ccc2o1
- CC50 [1]: 8.9 nM
- CC50 at 48 h [3]: 2100 nM
- selectivity ratio [4]: 46.1
- CC50 at 48 h [6]: 410 nM
- CC50 (JJN-3): 49 nM
- selectivity ratio [8]: 236

SMILES: COc1cc2c(cc1OCCCC(=O)Nc1ccccc1)N=C[C@@H]1CCCN1C2=O
- CC50 [1]: 11.6 nM
- inhibition [2]: Active
- inhibition [5]: inactive
- CC50 (JJN-3): 26.4 nM
- inhibition [9]: inactive

SMILES: COc1cc2c(cc1OCCCC(=O)Nc1cccc(C)c1)N=C[C@@H]1CCCN1C2=O
- CC50 [1]: 13.6 nM
- CC50 (JJN-3): 20.2 nM

SMILES: CCCCNC(=O)CCCOc1cc2c(cc1OC)C(=O)N1CCC[C@H]1C=N2
- CC50 [1]: 22400 nM
- CC50 (JJN-3): 51600 nM

SMILES: CCCNC(=O)CCCOc1cc2c(cc1OC)C(=O)N1CCC[C@H]1C=N2
- CC50 [1]: 25100 nM
- CC50 (JJN-3): 12700 nM

SMILES: COc1cc2c(cc1OCCCC(=O)NC1CCCCC1)N=C[C@@H]1CCCN1C2=O
- CC50 [1]: 7100 nM
- CC50 at 48 h [3]: 12400 nM
- selectivity ratio [4]: 0.24
- CC50 at 48 h [6]: 1700 nM
- CC50 (JJN-3): 1400 nM
- selectivity ratio [8]: 1.74

SMILES: CCCOc1ccc(NC(=O)CCCOc2cc3c(cc2OC)C(=O)N2CCC[C@H]2C=N3)cc1
- CC50 [1]: 8.5 nM
- CC50 at 48 h [3]: 1100 nM
- selectivity ratio [4]: 45.9
- CC50 at 48 h [6]: 390 nM
- CC50 (JJN-3): 8.7 nM
- selectivity ratio [8]: 129

SMILES: COc1cc2c(cc1OCCCC(=O)Nc1ccc3occc3c1)N=C[C@@H]1CCCN1C2=O
- CC50 [1]: 9.4 nM
- inhibition [2]: Active
- CC50 at 48 h [3]: 3900 nM
- selectivity ratio [4]: 149
- inhibition [5]: inactive
- CC50 at 48 h [6]: 1400 nM
- CC50 (JJN-3): 44 nM
- selectivity ratio [8]: 415
- inhibition [9]: Active

SMILES: COc1cc2c(cc1OCCCC(=O)Nc1ccc3c(c1)CCO3)N=C[C@@H]1CCCN1C2=O
- CC50 [1]: 5.1 nM
- CC50 (JJN-3): 14.7 nM

SMILES: CCNC(=O)CCCOc1cc2c(cc1OC)C(=O)N1CCC[C@H]1C=N2
- CC50 [1]: 11700 nM
- CC50 (JJN-3): 28700 nM

SMILES: COc1cc2c(cc1OCCCC(=O)Nc1ccncc1)N=C[C@@H]1CCCN1C2=O
- CC50 [1]: 4900 nM
- CC50 (JJN-3): 6700 nM

SMILES: COC(=O)c1cc(NC(=O)c2cc3cc(NC(=O)CCCOc4cc5c(cc4OC)C(=O)N4CCC[C@H]4C=N5)ccc3o2)cn1C
- CC50 [1]: 7.5 nM
- inhibition [2]: inactive
- CC50 at 48 h [3]: 1700 nM
- selectivity ratio [4]: 124
- inhibition [5]: Active
- CC50 at 48 h [6]: 930 nM
- inhibition [7]: inactive
- CC50 (JJN-3): 30 nM
- selectivity ratio [8]: 227

SMILES: CNC(=O)CCCOc1cc2c(cc1OC)C(=O)N1CCC[C@H]1C=N2
- CC50 [1]: 16100 nM
- CC50 (JJN-3): 18500 nM

SMILES: COC(=O)c1cc(NC(=O)c2cc(NC(=O)CCCOc3cc4c(cc3OC)C(=O)N3CCC[C@H]3C=N4)cn2C)cn1C
- CC50 [1]: 39 nM
- CC50 (JJN-3): 21 nM

SMILES: COc1ccc(NC(=O)CCCOc2cc3c(cc2OC)C(=O)N2CCC[C@H]2C=N3)cc1
- CC50 [1]: 8.9 nM
- inhibition [2]: Active
- CC50 at 48 h [3]: 690 nM
- selectivity ratio [4]: 71.9
- inhibition [5]: inactive
- CC50 at 48 h [6]: 640 nM
- CC50 (JJN-3): 15.3 nM
- selectivity ratio [8]: 77.5
- inhibition [9]: inactive
